Measured values reported in ChEMBL document CHEMBL2375318, “Design, synthesis and antimicrobial activity of novel benzothiazole analogs” (Eur J Med Chem, 2013).
Converted amounts (≈) assume the structure as drawn.

Key:
[1] = tested on: Pichia kudriavzevii; assay: Antifungal activity against Candida krusei ATCC 6258 after 18 to 24 hrs by micro-dilution method; assay type: functional
Outline: (§1)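 Broth micro-dilution MIC, fungi. Fresh broth cultures were made in normal saline. Compounds were serially diluted in microtiter plates across 8 concentrations, 100 down to 0.78. Standardized inoculum was 1–2 × 10^7 cfu/ml. Medium was Sabouraud dextrose pH 7.3 ± 0.2. Plates were incubated aerobically at 37 °C for 18–24 h. MIC is the lowest concentration with no visible growth or turbidity versus control. Fluconazole was the reference.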

[2] = tested on: Candida albicans; assay: Antifungal activity against Candida albicans ATCC 90028 after 18 to 24 hrs by micro-dilution metho; assay type: functional; outline: as §1
[3] = tested on: Aspergillus niger; assay: Antimicrobial activity against Aspergillus niger clinical isolate after 18 to 24 hrs by micro-dilution method; assay type: functional; outline: as §1
[4] = tested on: Pseudomonas aeruginosa; assay: Antimicrobial activity against Pseudomonas aeruginosa ATCC 27893 after 18 to 24 hrs by micro-dilution method; assay type: functional
[5] = tested on: Shigella boydii; assay: Antimicrobial activity against Shigella boydii clinical isolate after 18 to 24 hrs by micro-dilution method; assay type: functional
[6] = tested on: Escherichia coli; assay: Antimicrobial activity against Escherichia coli ATCC 35218 after 18 to 24 hrs by micro-dilution method; assay type: functional
[7] = Cytotoxicity against human RBC assessed as hemolytic activity at 100 uM after 1 hr by spectophotometry; assay type: cell-based, Erythrocyte; settings: red blood cells (RBC), read-out: Activity
Outline: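 Hemolysis, fresh human blood. RBCs were washed three times in PBS (spun 3000 rpm, 7 min, room temperature) and adjusted to 5×10^8 cells/ml. Cell suspension was added to buffer holding 100 μM compound in 1% v/v DMSO/PBS. Controls were 1% DMSO/PBS and sterile water. Samples were shaken at 37 °C for 1 h, spun at 1300 rpm for 5 min, and supernatant absorbance read at 540 nm.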

[8] = tested on: Cryptococcus neoformans; assay: Antifungal activity against Cryptococcus neoformans clinical isolate after 18 to 24 hrs by micro-dilution method; assay type: functional; outline: as §1
[9] = tested on: Candida tropicalis; assay: Antifungal activity against Candida tropicalis ATCC 750 after 18 to 24 hrs by micro-dilution method; assay type: functional; outline: as §1
[10] = tested on: Salmonella typhi; assay: Antimicrobial activity against Salmonella typhi MTCC 3216 after 18 to 24 hrs by micro-dilution method; assay type: functional, Salmonella enterica subsp. enterica serovar Typhi; settings: Salmonella enterica
Outline: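 Broth microdilution with twofold serial dilutions from 100 down to 0.78, eight concentrations. Fresh cultures were made up in normal saline, and 0.1 ml of standardized inoculum (1–2 × 10^7 cfu/ml) was added per well. Plates were incubated aerobically at 37 °C for 18–24 h on Mueller-Hinton agar/Luria broth. MIC was the lowest concentration with no visible turbidity compared with the control.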

[11] = tested on: Klebsiella pneumoniae; assay: Antimicrobial activity against Klebsiella pneumoniae clinical isolate after 18 to 24 hrs by micro-dilution method; assay type: functional
[12] = tested on: Candida albicans; assay: Antifungal activity against Candida albicans clinical isolate after 18 to 24 hrs by micro-dilution method; assay type: functional; outline: as §1
[13] = tested on: Enterococcus faecalis; assay: Antimicrobial activity against Enterococcus faecalis clinical isolate after 18 to 24 hrs by micro-dilution method; assay type: functional
[14] = tested on: Aspergillus fumigatus; assay: Antimicrobial activity against Aspergillus fumigatus clinical isolate after 18 to 24 hrs by micro-dilution method; assay type: functional; outline: as §1
[15] = tested on: Staphylococcus aureus; assay: Antimicrobial activity against Staphylococcus aureus ATCC 25323 after 18 to 24 hrs by micro-dilution method; assay type: functional

Brc1ccc(-n2cc(CN(Cc3cn(-c4ccc(Br)cc4)nn3)c3nc4ccccc4s3)nn2)cc1
MIC [1]: 6.25 µg/mL (≈ 10 µM) | MIC [2]: 6.25 µg/mL (≈ 10 µM) | MIC [3]: 3.12 µg/mL (≈ 5.01 µM) | MIC [4]: > 100 µg/mL | MIC [5]: > 100 µg/mL | MIC [6]: > 100 µg/mL | hemolysis at 1 h, 100 µM [7]: 12.4% | MIC [8]: 1.56 µg/mL (≈ 2.51 µM) | MIC [9]: 6.25 µg/mL (≈ 10 µM) | MIC [10]: > 100 µg/mL | MIC [11]: > 100 µg/mL | MIC [12]: 12.5 µg/mL (≈ 20.1 µM) | MIC [13]: > 100 µg/mL | MIC [14]: 3.12 µg/mL (≈ 5.01 µM) | MIC [15]: > 100 µg/mL

Clc1ccc(-n2cc(CN(Cc3cn(-c4ccc(Cl)cc4Cl)nn3)c3nc4ccccc4s3)nn2)c(Cl)c1
MIC [1]: 6.25 µg/mL (≈ 10.4 µM) | MIC [2]: 6.25 µg/mL (≈ 10.4 µM) | MIC [3]: 1.56 µg/mL (≈ 2.59 µM) | MIC [4]: > 100 µg/mL | MIC [5]: > 100 µg/mL | MIC [6]: 50 µg/mL (≈ 83 µM) | hemolysis at 1 h, 100 µM [7]: 4.54% | MIC [8]: 3.12 µg/mL (≈ 5.18 µM) | MIC [9]: 12.5 µg/mL (≈ 20.8 µM) | MIC [10]: > 100 µg/mL | MIC [11]: > 100 µg/mL | MIC [12]: 12.5 µg/mL (≈ 20.8 µM) | MIC [13]: 50 µg/mL (≈ 83 µM) | MIC [14]: 1.56 µg/mL (≈ 2.59 µM) | MIC [15]: 50 µg/mL (≈ 83 µM)

COc1cccc(-n2cc(CN(Cc3cn(-c4cccc(OC)c4)nn3)c3nc4ccccc4s3)nn2)c1
MIC [1]: 6.25 µg/mL (≈ 11.9 µM) | MIC [2]: 6.25 µg/mL (≈ 11.9 µM) | MIC [3]: 3.12 µg/mL (≈ 5.95 µM) | MIC [4]: > 100 µg/mL | MIC [5]: > 100 µg/mL | MIC [6]: 50 µg/mL (≈ 95.3 µM) | hemolysis at 1 h, 100 µM [7]: 7.54% | MIC [8]: 1.56 µg/mL (≈ 2.97 µM) | MIC [9]: 12.5 µg/mL (≈ 23.8 µM) | MIC [10]: > 100 µg/mL | MIC [11]: > 100 µg/mL | MIC [12]: 25 µg/mL (≈ 47.7 µM) | MIC [13]: > 100 µg/mL | MIC [14]: 3.12 µg/mL (≈ 5.95 µM) | MIC [15]: 100 µg/mL (≈ 191 µM)
